pEC50: −log10 of the molar value.
What was measured:
[1] = target: T1, Muscarinic acetylcholine receptor M5 (Homo sapiens, UniProt P08912); assay: Positive allosteric modulator activity at human muscarinic acetylcholine receptor subtype 5 expressed in CHO cells by calcium mobilization assay; format: functional, cell-based; settings: for pEC50: read-out: EC50; for EC50: cho
T1 sequence (P08912 whole entry): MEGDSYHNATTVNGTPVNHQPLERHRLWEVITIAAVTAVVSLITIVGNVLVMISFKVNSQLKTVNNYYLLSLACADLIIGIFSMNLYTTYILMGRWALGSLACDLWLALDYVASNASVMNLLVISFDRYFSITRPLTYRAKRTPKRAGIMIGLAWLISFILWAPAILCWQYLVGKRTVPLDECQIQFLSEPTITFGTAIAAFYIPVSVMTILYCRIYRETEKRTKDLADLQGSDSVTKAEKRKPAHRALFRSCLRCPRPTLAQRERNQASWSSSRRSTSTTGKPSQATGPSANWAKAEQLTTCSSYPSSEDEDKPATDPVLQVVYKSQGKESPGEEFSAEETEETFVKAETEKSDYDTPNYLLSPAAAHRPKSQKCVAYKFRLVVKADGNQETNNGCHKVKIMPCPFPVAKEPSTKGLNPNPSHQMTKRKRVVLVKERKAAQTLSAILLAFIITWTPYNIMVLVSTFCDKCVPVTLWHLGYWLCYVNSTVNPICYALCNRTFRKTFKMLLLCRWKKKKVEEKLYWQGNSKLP

[2] = target: T2, Muscarinic acetylcholine receptor M5 (Homo sapiens) (UniProt P08912); assay: Positive allosteric modulator activity at human muscarinic acetylcholine receptor subtype 5 expressed in CHO cells by calcium mobilization assay relative to acetylcholine; format: functional, cell-based
T2 sequence (whole entry): T1 sequence (P08912 whole entry)

[3] = target: T2, Muscarinic acetylcholine receptor M5 (Homo sapiens); assay: Displacement of [3H]NMS from human muscarinic acetylcholine receptor subtype 5 expressed in CHO cell membranes assessed as radioligand binding level by scintillation counting method
[4] = target: T2, Muscarinic acetylcholine receptor M5 (Homo sapiens); assay: Positive allosteric modulator activity at human muscarinic acetylcholine receptor subtype 5 expressed in CHO cells assessed as fold shift in acetylcholine-induced response at 10 uM by calcium mobilization assay; format: functional, cell-based
Summary of the method: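 In hM5 CHO cells by calcium mobilization, PAM at a fixed 10 μM or vehicle is added before an ACh concentration-response curve. Fold shift is the ratio of ACh potency without PAM to potency with PAM.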

[5] = Intrinsic clearance in rat liver microsomes; format: ADME; settings: read-out: CLH
Summary of the method: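 Microsomal intrinsic clearance, used in the well-stirred model of organ clearance, not corrected for plasma fraction unbound, to predict hepatic clearance.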

Row | SMILES | pEC50 [1] | %max [2] [%] | other results
1 | CCN(Cc1ccccc1)C(=O)C1CCN(S(=O)(=O)c2ccccn2)CC1 | < 5.00 | – | –
2 | CCN(Cc1ccccc1)C(=O)C1CCN(S(=O)(=O)c2cccc(OC)c2)CC1 | 5.51 | 77 | –
3 | CN1[C@@H]2CC[C@H]1C[C@@H](OC(=O)C(CO)c1ccccc1)C2 (stereo partly specified) | – | – | %max [3]: 1.8%
4 | CCCN(Cc1ccccc1C(F)(F)F)C(=O)C1CCN(S(=O)(=O)c2ccc3[nH]ncc3c2)CC1 | 6.80 | 94 | –
5 | CCN(Cc1ccccc1)C(=O)C1CCN(S(=O)(=O)c2ccc3[nH]ncc3c2)CC1 | 5.80 | 86 | fold change (FC) [4]: 5.4
6 | CCN(Cc1ccccc1)C(=O)C1CCN(S(=O)(=O)c2cccnc2)CC1 | < 5.00 | – | –
7 | CCN(Cc1cccc(C)c1)C(=O)C1CCN(S(=O)(=O)c2ccc3cn[nH]c3c2)CC1 | 6.06 | 78 | –
8 | CCN(Cc1ccccc1)C(=O)C1CCN(S(=O)(=O)c2cccc3c2OCCO3)CC1 | < 5.00 | 53 | –
9 | CCN(Cc1ccccc1)C(=O)C1CCN(S(=O)(=O)c2c(C)noc2C)CC1 | < 5.00 | – | –
10 | CCC(C)N(Cc1ccccc1C(F)(F)F)C(=O)C1CCN(S(=O)(=O)c2ccc3[nH]ncc3c2)CC1 (stereo unspecified) | 6.82 | 100 | –
11 | CCN(C(=O)C1CCN(S(=O)(=O)c2ccc(OC)cc2)CC1)[C@H](C)c1ccccc1 | 6.01 | 90 | fold change (FC) [4]: 7
12 | CC(C)N(Cc1ccccc1C(F)(F)F)C(=O)C1CCN(S(=O)(=O)c2ccc3[nH]ncc3c2)CC1 | < 5.00 | 54 | –
13 | CCN(C(=O)C1CCN(S(=O)(=O)c2ccc3c(c2)CCC3)CC1)[C@H](C)c1ccccc1 | 6.14 | 97 | –
14 | CCN(Cc1ccccc1)C(=O)C1CCN(S(=O)(=O)c2ccc(C(F)(F)F)nc2)CC1 | < 5.00 | – | –
15 | CCN(Cc1ccccc1OC)C(=O)C1CCN(S(=O)(=O)c2ccc3cn[nH]c3c2)CC1 | 6.12 | 92 | –
16 | CCN(Cc1ccccc1)C(=O)C1CCN(S(=O)(=O)c2ccccc2OC)CC1 | < 5.00 | – | –
17 | C=CCN(Cc1ccccc1C(F)(F)F)C(=O)C1CCN(S(=O)(=O)c2ccc3[nH]ncc3c2)CC1 | 5.74 | 79 | –
18 | CCN(Cc1ccccc1)C(=O)C1CCN(S(=O)(=O)c2ccc3c(c2)OCO3)CC1 | 5.13 | 93 | –
19 | CC(C)(C)CN(Cc1ccccc1C(F)(F)F)C(=O)C1CCN(S(=O)(=O)c2ccc3[nH]ncc3c2)CC1 | 6.92 | 104 | CLint scaled [5]: > 500 mL/min/kg
20 | CCN(Cc1ccccc1)C(=O)C1CCN(S(=O)(=O)c2c[nH]cn2)CC1 | < 5.00 | – | –
21 | CCN(C(=O)C1CCN(S(=O)(=O)c2ccc3occc3c2)CC1)[C@H](C)c1ccccc1 | 6.03 | 80 | –
22 | CCN(Cc1ccccc1)C(=O)C1CCN(S(=O)(=O)c2ccc3occc3c2)CC1 | 5.62 | 80 | –
23 | CCN(Cc1ccccc1C)C(=O)C1CCN(S(=O)(=O)c2ccc3cn[nH]c3c2)CC1 | 6.06 | 103 | –
24 | O=C(C1CCN(S(=O)(=O)c2ccc3[nH]ncc3c2)CC1)N(Cc1ccccc1C(F)(F)F)C1CCC1 | 5.74 | 84 | –
25 | CCN(Cc1ccccc1C(F)(F)F)C(=O)C1CCN(S(=O)(=O)c2ccc3cn[nH]c3c2)CC1 | 6.32 | 92 | fold change (FC) [4]: 7
26 | CCN(Cc1ccccc1)C(=O)C1CCN(S(=O)(=O)c2ccncc2)CC1 | < 5.00 | – | –
27 | CCN(Cc1ccccc1Cl)C(=O)C1CCN(S(=O)(=O)c2ccc3cn[nH]c3c2)CC1 | 6.19 | 93 | –

Row | SMILES | pEC50 [1] | %max [2] [%] | other results
28 | CCN(C(=O)C1CCN(S(=O)(=O)c2ccc3c(c2)CCO3)CC1)[C@H](C)c1ccccc1 | 5.95 | 88 | –
29 | CCN(Cc1ccccc1)C(=O)C1CCN(S(=O)(=O)c2ccc(OC)c(OC)c2)CC1 | < 5.00 | 57 | –
30 | CCN(Cc1ccccc1)C(=O)C1CCN(S(=O)(=O)c2ccc(C)s2)CC1 | < 5.00 | 64 | –
31 | O=C(C1CCN(S(=O)(=O)c2ccc3[nH]ncc3c2)CC1)N(Cc1ccccc1C(F)(F)F)C1CC1 | – | – | EC50 [1]: Not Active
32 | CCN(Cc1ccccc1)C(=O)C1CCN(S(=O)(=O)c2ccc3cccnc3c2)CC1 | < 5.00 | 66 | –
33 | CCN(Cc1ccccc1)C(=O)C1CCN(S(=O)(=O)c2ccc3nsnc3c2)CC1 | 5.52 | 81 | –
34 | CCN(Cc1ccccc1)C(=O)C1CCN(S(=O)(=O)c2ccc3cn[nH]c3c2)CC1 | 5.77 | 86 | fold change (FC) [4]: 4.8
35 | CCN(C(=O)C1CCN(S(=O)(=O)c2ccc3[nH]ncc3c2)CC1)[C@H](C)c1ccccc1 | 6.13 | 86 | fold change (FC) [4]: 12
36 | CCN(Cc1cccc(Cl)c1)C(=O)C1CCN(S(=O)(=O)c2ccc3cn[nH]c3c2)CC1 | 5.80 | 77 | –
37 | CCN(Cc1ccccc1)C(=O)C1CCN(S(=O)(=O)c2ccc3c(c2)OCCO3)CC1 | – | – | fold change (FC) [4]: 2.3
38 | CCN(Cc1ccccc1Cl)C(=O)C1CCN(S(=O)(=O)c2ccc3[nH]ncc3c2)CC1 | 6.46 | 78 | –
39 | CCN(C(=O)C1CCN(S(=O)(=O)c2ccc3cn[nH]c3c2)CC1)[C@H](C)c1ccccc1 | 6.12 | 87 | –
40 | O=C(C1CCN(S(=O)(=O)c2ccc3[nH]ncc3c2)CC1)N(CCF)Cc1ccccc1C(F)(F)F | 5.89 | 95 | –
41 | CCN(Cc1cccc(OC)c1)C(=O)C1CCN(S(=O)(=O)c2ccc3cn[nH]c3c2)CC1 | 5.59 | 85 | –
42 | CCN(Cc1ccc(F)cc1)C(=O)C1CCN(S(=O)(=O)c2ccc3cn[nH]c3c2)CC1 | < 5.00 | 55 | –
43 | CCN(C(=O)C1CCN(S(=O)(=O)c2ccc(OC)cc2)CC1)[C@@H](C)c1ccccc1 | – | – | EC50 [1]: Not Active
44 | CCN(Cc1cccc(C(F)(F)F)c1)C(=O)C1CCN(S(=O)(=O)c2ccc3cn[nH]c3c2)CC1 | 5.25 | 59 | –
45 | CCN(Cc1ccc(C(F)(F)F)cc1)C(=O)C1CCN(S(=O)(=O)c2ccc3cn[nH]c3c2)CC1 | – | – | EC50 [1]: Not Active
46 | CCN(Cc1ccccc1)C(=O)C1CCN(S(=O)(=O)c2cccc3nsnc23)CC1 | < 5.00 | – | –
47 | O=C(C1CCN(S(=O)(=O)c2ccc3[nH]ncc3c2)CC1)N(CCO)Cc1ccccc1C(F)(F)F | < 5.00 | 60 | –
48 | CCN(Cc1ccccc1)C(=O)C1CCN(S(=O)(=O)c2ccccc2)CC1 | 5.21 | 69 | –
49 | O=C(C1CCN(S(=O)(=O)c2ccc3[nH]ncc3c2)CC1)N(Cc1ccccc1C(F)(F)F)CC1CC1 | 6.92 | 102 | CLint scaled [5]: > 500 mL/min/kg
50 | O=C(C1CCN(S(=O)(=O)c2ccc3[nH]ncc3c2)CC1)N(Cc1ccccc1C(F)(F)F)CC1CCC1 | 6.89 | 103 | CLint scaled [5]: > 500 mL/min/kg
51 | CCN(Cc1cccc(F)c1)C(=O)C1CCN(S(=O)(=O)c2ccc3cn[nH]c3c2)CC1 | 5.82 | 89 | –
52 | CCN(Cc1ccccc1F)C(=O)C1CCN(S(=O)(=O)c2ccc3cn[nH]c3c2)CC1 | 5.68 | 84 | –
53 | CCN(Cc1ccccc1)C(=O)C1CCN(S(=O)(=O)c2ccc(OC)cc2)CC1 | 5.48 | 84 | –

Source: ChEMBL document CHEMBL3352313 (J Med Chem, 2014)
